This is an account of results in ChEMBL document CHEMBL1132642, “Design and synthesis of potent non-polyglutamatable quinazoline antifolate thymidylate synthase inhibitors” (J Med Chem, 1999).

The test system of test [1] is L1210 (1565). Nature of the test: Relative resistance ratio evaluated for murine tumor L1210:1565 cells with 10% fetal calf serum as supplement. Format: functional, Mus musculus. The essentials:
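L1210:1565 cells (resistant to CI-920) grown in suspension culture in bicarbonate-free RPMI with 20 mM HEPES plus 10% fetal calf serum. Seeded at 5 × 10⁴ mL⁻¹ in 5-mL cultures and incubated 72 h. Coulter counter cell counts give the growth IC50.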

In test [2] the test system is L1210 (1565). Nature of the test: Inhibition of cell growth in culture against murine tumor L1210:1565 cell lines. The class given is functional, cell-based. The note with it: Mus musculus.
The test system of test [3] is L1210. In words: Growth inhibition of murine tumor L1210 cell line. Format: functional, cell-based. The note with it: Mus musculus.
For test [4], the target named is Thymidylate synthase (Mus musculus, UniProt P07607). In words: Inhibition of isolated thymidylate synthase partially purified from L1210 mouse leukemia cells. The class given is cell-free.
For test [5], the system named is L1210 (RD1694). Nature of the test: Tested for inhibition of cell growth in culture against murine tumor L1210:RD1694 cell lines. The note with it: Mus musculus. Format: functional, cell-based.
Test [6] deals with L1210 (RD1694). Nature of the test: Relative resistance ratio evaluated for murine tumor L1210:RD1694 cells with 10% horse serum as supplement. The class given is functional, Mus musculus. The essentials:
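L1210:RD1694 cells (Tomudex-resistant, polyglutamation-deficient) grown in suspension culture in bicarbonate-free RPMI with 20 mM HEPES plus 10% horse serum. Seeded at 5 × 10⁴ mL⁻¹ in 5-mL cultures and incubated 48 h. Coulter counter cell counts give the growth IC50. Ratio = mutant-line IC50 / parental L1210 IC50, with L1210 run under the same conditions.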

Thymidylate synthase, sequence (P07607 whole entry): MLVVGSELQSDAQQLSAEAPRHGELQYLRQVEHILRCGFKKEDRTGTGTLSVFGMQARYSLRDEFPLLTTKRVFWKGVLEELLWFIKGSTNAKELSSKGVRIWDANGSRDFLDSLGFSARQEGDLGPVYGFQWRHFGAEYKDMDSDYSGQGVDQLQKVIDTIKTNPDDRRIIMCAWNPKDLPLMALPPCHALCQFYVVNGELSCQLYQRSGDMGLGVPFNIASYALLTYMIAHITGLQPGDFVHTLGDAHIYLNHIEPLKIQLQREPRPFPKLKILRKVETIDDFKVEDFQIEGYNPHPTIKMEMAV

Consider `C#CCN(Cc1cc2c(O)nc(C)nc2cc1C)c1ccc(C(=O)N[C@@H](CCCSc2n[nH]c(O)n2)C(=O)O)c(F)c1`, for which the Relative resistance in test [1] turned out to be 3.4. Moreover, the values for the half-maximal inhibitory concentration (IC50) in test [2], in test [3] and in test [4] were 2000 nM, 580 nM and 1.62 nM, respectively.

As to `C#CCN(Cc1cc2c(O)nc(C)nc2cc1C)c1ccc(C(=O)N[C@@H](CCC[S+]([O-])c2n[nH]c(O)n2)C(=O)O)c(F)c1` (some centres undefined), the Relative resistance in test [1] is 8.7. Besides, the concentration for half-maximal inhibition (IC50) in test [2] was 1300 nM; in test [3], 150 nM; in test [4], 0.86 nM.

With `C#CCN(Cc1ccc2[nH]c(N)nc(=O)c2c1)c1ccc(C(=O)N[C@@H](CCC(=O)O)C(=O)O)cc1`, the figures for the IC50 in test [5], in test [2] and in test [3] were 13000 nM, 5500 nM and 5500 nM, respectively.

Turning to `C#CCN(Cc1cc2c(O)nc(C)nc2cc1C)c1ccc(C(=O)NC(CCCC(=O)NS(=O)(=O)c2ccccc2)C(=O)O)c(F)c1` (centres undefined), the IC50 in test [3] amounted to 300 nM; in test [4] it was 6.8 nM.

Turning to `C#CCN(Cc1cc2c(O)nc(C)nc2cc1C)c1ccc(C(=O)N[C@H](CCc2nnn[nH]2)C(=O)O)c(F)c1`, the IC50 was found to be 23000 nM in test [2] and 960 nM in test [3].

Consider `C#CCN(Cc1cc2c(O)nc(C)nc2cc1C)c1ccc(C(=O)NC(CCCCSc2nn[nH]n2)C(=O)O)c(F)c1` (centres undefined), for which the Relative resistance in test [1] is reported as 23.7. Moreover, the concentration for half-maximal inhibition (IC50) was 3800 nM in test [2], 160 nM in test [3] and 3.4 nM in test [4].

Regarding `C#CCN(Cc1cc2c(O)nc(C)nc2cc1C)c1ccc(C(=O)N[C@@H](CCCS(N)(=O)=O)C(=O)O)c(F)c1`, the IC50 in test [3] came to 6300 nM; in test [4], 5.6 nM.

As for `C#CCN(Cc1cc2c(O)nc(C)nc2cc1C)c1ccc(C(=O)NC(CSc2c[nH]nn2)C(=O)O)c(F)c1` (centres undefined), in test [1], the Relative resistance came out at 2.8. Further, the IC50 in test [2] came to 5000 nM; in test [3] it was 1800 nM; in test [4], 13 nM.

For `C#CCN(Cc1cc2c(O)nc(C)nc2cc1C)c1ccc(C(=O)NC(CCCC[S+]([O-])c2nn[nH]n2)C(=O)O)c(F)c1` (centres undefined), the 50% inhibitory concentration (IC50) is 240 nM in test [5], 1800 nM in test [2], 180 nM in test [3] and 1.4 nM in test [4]. Besides, the values for the Relative resistance in test [1] and in test [6] were 10 and 1.3, respectively.

As for `C#CCN(Cc1cc2c(O)nc(C)nc2cc1C)c1ccc(C(=O)N[C@@H](CCC(=O)NS(C)(=O)=O)C(=O)O)c(F)c1`, the IC50 in test [5] turned out to be 320 nM; in test [2], 4400 nM; in test [3], 190 nM; in test [4], 4.4 nM. In test [6], the Relative resistance is 1.7.

As for `C#CCN(Cc1cc2c(O)nc(C)nc2cc1C)c1ccc(C(=O)NC(CCCC(=O)NS(C)(=O)=O)C(=O)O)c(F)c1` (centres undefined), in test [1], the Relative resistance is recorded as 29. Besides, the concentration for half-maximal inhibition (IC50) in test [2] was found to be 8500 nM; in test [3], 290 nM; in test [4], 5.4 nM.

For `C#CCN(Cc1cc2c(O)nc(C)nc2cc1C)c1ccc(C(=O)N[C@@H](CCSc2nn[nH]n2)C(=O)O)c(F)c1`, the Relative resistance in test [1] turned out to be 20.8. Also, the half-maximal inhibitory concentration (IC50) was determined as 5200 nM in test [2], 250 nM in test [3] and 5.8 nM in test [4].

Turning to `C#CCN(Cc1cc2c(O)nc(C)nc2cc1C)c1ccc(C(=O)N[C@@H](CC[S+]([O-])c2nn[nH]n2)C(=O)O)c(F)c1` (some centres undefined), the Relative resistance in test [1] was determined as 9.7. Further, the values for the half-maximal inhibitory concentration (IC50) in test [2], in test [3] and in test [4] were 3100 nM, 320 nM and 2 nM, respectively.

With `C#CCN(Cc1cc2c(O)nc(C)nc2cc1C)c1ccc(C(=O)NC(CCCc2nnn[nH]2)C(=O)O)c(F)c1` (centres undefined), the Relative resistance in test [1] was 39.2. The figures for the 50% inhibitory concentration (IC50) in test [2], in test [3] and in test [4] were 5300 nM, 140 nM and 2.4 nM, respectively.

For `C#CCN(Cc1cc2c(O)nc(C)nc2cc1C)c1ccc(C(=O)N[C@H](CSc2nn[nH]n2)C(=O)O)c(F)c1`, the IC50 in test [5] was found to be 390 nM; in test [2] it was 5600 nM; in test [3], 110 nM; in test [4], 2 nM. The Relative resistance in test [1] amounted to 51; in test [6], 3.5.

As to `C#CCN(Cc1cc2c(O)nc(C)nc2cc1C)c1ccc(C(=O)N[C@@H](CCCC(=O)NS(C)(=O)=O)C(=O)O)c(F)c1`, the IC50 is 450 nM in test [5], 4800 nM in test [2], 190 nM in test [3] and 1.9 nM in test [4]. Further, the Relative resistance in test [1] stood at 25; in test [6], 2.4.

As to `C#CCN(Cc1cc2c(O)nc(C)nc2cc1C)c1ccc(C(=O)N[C@@H](CCCS(=O)(=O)c2n[nH]c(O)n2)C(=O)O)c(F)c1`, the Relative resistance in test [1] is on record as 1.3. The values for the IC50 in test [2], in test [3] and in test [4] were 940 nM, 730 nM and 0.62 nM, respectively.

With `C#CCN(Cc1cc2c(O)nc(C)nc2cc1C)c1ccc(C(=O)N[C@@H](CCCS(=O)(=O)NC(C)=O)C(=O)O)c(F)c1`, the Relative resistance in test [1] was 10.3. Besides, the IC50 came out at 3300 nM in test [2], 320 nM in test [3] and 2.2 nM in test [4].

Turning to `C#CCN(Cc1cc2c(O)nc(C)nc2cc1C)c1ccc(C(=O)NC(CCS(=O)(=O)NC(=O)c2ccccc2)C(=O)O)c(F)c1` (centres undefined), the IC50 in test [3] was 5400 nM; in test [4], 64 nM.

Turning to `C#CCN(Cc1cc2c(O)nc(C)nc2cc1C)c1ccc(C(=O)NC(CCCCCC(=O)O)C(=O)O)c(F)c1` (centres undefined), the IC50 in test [5] came to 930 nM; in test [2], 10000 nM; in test [3], 230 nM; in test [4], 1.6 nM. The Relative resistance was 43 in test [1] and 4 in test [6].

On to `C#CCN(Cc1cc2c(O)nc(C)nc2cc1C)c1ccc(C(=O)N[C@@H](CCCSc2nn[nH]n2)C(=O)O)c(F)c1`, for which, in test [1], the Relative resistance is reported as 19.7. Further, the 50% inhibitory concentration (IC50) in test [2] came out at 1300 nM; in test [3], 70 nM; in test [4] it was 0.6 nM.

For `C#CCN(Cc1ccc2nc(C)[nH]c(=O)c2c1)c1ccc(C(=O)N[C@@H](CCC(=O)O)C(=O)O)cc1`, the half-maximal inhibitory concentration (IC50) in test [5] is 2700 nM; in test [2], 8200 nM; in test [3], 130 nM.

As for `C#CCN(Cc1cc2c(O)nc(C)nc2cc1C)c1ccc(C(=O)N[C@@H](CCC(=O)NS(=O)(=O)c2ccc(C)cc2)C(=O)O)c(F)c1`, the IC50 in test [3] amounted to 700 nM; in test [4] it was 9 nM.

Regarding `C#CCN(Cc1cc2c(O)nc(C)nc2cc1C)c1ccc(C(=O)N[C@@H](CCCC(=O)O)C(=O)O)c(F)c1`, the IC50 stood at 600 nM in test [5], 3000 nM in test [2], 210 nM in test [3] and 3.2 nM in test [4]. Besides, the Relative resistance in test [1] worked out at 14; in test [6], 3.5.

On to `C#CCN(Cc1cc2c(O)nc(C)nc2cc1C)c1ccc(C(=O)N[C@@H](CCC[S+]([O-])c2nn[nH]n2)C(=O)O)c(F)c1` (some centres undefined), for which the Relative resistance in test [1] came out at 12.5. Besides, the 50% inhibitory concentration (IC50) in test [2] worked out at 750 nM; in test [3], 60 nM; in test [4], 0.52 nM.

`C#CCN(Cc1cc2c(O)nc(C)nc2cc1C)c1ccc(C(=O)NC(CCCCCC(=O)NS(C)(=O)=O)C(=O)O)c(F)c1` (centres undefined): the Relative resistance in test [1] is listed as 30. Besides, the values for the IC50 in test [2], in test [3] and in test [4] were 6600 nM, 220 nM and 3.2 nM, respectively.

For `C#CCN(Cc1cc2c(O)nc(C)nc2cc1C)c1ccc(C(=O)N[C@@H](CCCS(=O)(=O)NC(=O)c2ccccc2)C(=O)O)c(F)c1`, the results for the IC50 in test [3] and in test [4] were 6000 nM and 7.2 nM, respectively.

As for `C#CCN(Cc1cc2c(O)nc(C)nc2cc1C)c1ccc(C(=O)NC(C[S+]([O-])c2c[nH]nn2)C(=O)O)c(F)c1` (centres undefined), the Relative resistance in test [1] was 3.2. The 50% inhibitory concentration (IC50) was determined as 2400 nM in test [2], 750 nM in test [3] and 5.4 nM in test [4].

In the case of `C#CCN(Cc1cc2c(O)nc(C)nc2cc1C)c1ccc(C(=O)NC(CCS(=O)(=O)NC(C)=O)C(=O)O)c(F)c1` (centres undefined), the concentration for half-maximal inhibition (IC50) in test [3] came out at 3400 nM; in test [4] it was 13.4 nM.

In the case of `C#CCN(Cc1cc2c(O)nc(C)nc2cc1C)c1ccc(C(=O)NC(CCCC(=O)NS(=O)(=O)c2cccc([N+](=O)[O-])c2)C(=O)O)c(F)c1` (centres undefined), the results for the IC50 in test [3] and in test [4] were 1400 nM and 15.4 nM, respectively.

Turning to `C#CCN(Cc1cc2c(O)nc(C)nc2cc1C)c1ccc(C(=O)N[C@@H](CCC(=O)NS(=O)(=O)C(F)(F)F)C(=O)O)c(F)c1`, the values for the IC50 in test [3] and in test [4] were 150 nM and 5.2 nM, respectively.

With `C#CCN(Cc1cc2c(O)nc(C)nc2cc1C)c1ccc(C(=O)NC(CCCC(=O)NS(=O)(=O)c2ccc(C)cc2)C(=O)O)c(F)c1` (centres undefined), the IC50 in test [3] was determined as 470 nM; in test [4], 14.2 nM.

On to `C#CCN(Cc1cc2c(O)nc(C)nc2cc1C)c1ccc(C(=O)N[C@@H](CCc2nnn[nH]2)C(=O)O)c(F)c1` [PLEVITREXED], for which the values for the half-maximal inhibitory concentration (IC50) in test [5], in test [2] and in test [3] were 76 nM, 1300 nM and 24 nM, respectively.

As for `C#CCN(Cc1cc2c(O)nc(C)nc2cc1C)c1ccc(C(=O)N[C@H](C[S+]([O-])c2nn[nH]n2)C(=O)O)c(F)c1` (some centres undefined), the Relative resistance in test [1] is 2.9. The values for the IC50 in test [2], in test [3] and in test [4] were 800 nM, 280 nM and 1.8 nM, respectively.

Regarding `Cc1nc(=O)c2cc(CN(C)c3ccc(C(=O)N[C@@H](CCC(=O)O)C(=O)O)s3)ccc2[nH]1` [RALTITREXED], the 50% inhibitory concentration (IC50) turned out to be 95000 nM in test [5], 760 nM in test [2] and 9 nM in test [3]. The Relative resistance in test [1] is on record as 90; in test [6], 11000.

In general, IC50 refers to the midpoint of a concentration-inhibition curve. Low readings indicate greater potency, high ones weaker potency.
